≈ marks a conversion by molar mass, not a printed value.
Columns and labels:
[1] = ABTS radical cation scavenging activity
How it was run: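 ABTS radical cation formed by mixing aqueous 7 mmol/L ABTS and 2.45 mmol/L potassium persulfate 1:1 and keeping in the dark 6 h at room temperature. The radical was diluted in ethanol and equilibrated at 30 °C. Test compound aliquots at 20, 40, 60, 80 and 100 µg/mL were added, incubated 30 °C for 20 min, and read at 734 nm with BHA as reference. Scavenging % = (Ac − Aa)/Ac × 100. Results given as mean ± SD.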

[2] = DPPH free radical scavenging activity
How it was run: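 Test compound aliquots at 20, 40, 60, 80 and 100 µg/mL were added to 0.004% DPPH solution, and absorbance was read at 520 nm after 30 min. BHA served as reference and methanol as control. Inhibition % = (Ao − At)/Ao × 100, with Ao the control absorbance. Results given as mean ± SD.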

**Q.** With `COc1ccc(O)c(C(C)(C)C)c1` [BHA, butylated hydroxyanisole] as the compound, how does the “ABTS scavenging property (%)” value ([1]; at 100 µg/mL concentration) read?
**A.** Its value is 98.20 ± 4.60%.

**Q.** What about the “IC50, ABTS radical scavenging” value ([1]; mean of three replicates) of the same compound?
**A.** Its value is 28.70 ± 5.20 µg/mL (≈ 159 µM).

**Q.** What about the “DPPH free radical scavenging property (%)” value ([2]; at 100 µg/mL) of the same compound?
**A.** The value was 93.4 ± 1.6%.

**Q.** And the “IC50, DPPH free radical scavenging” value ([2]; mean of three replicates)?
**A.** The value was 34.50 ± 6.20 µg/mL (≈ 191 µM).

— PMC6598219 (Saudi Pharmaceutical Journal : SPJ, 2019)
